Assay results published in ChEMBL document CHEMBL1154352, “Toll-like receptor 7 selective synthetic oligoribonucleotide agonists: synthesis and structure-activity relationship studies” (J Med Chem, 2009).
Active and inactive are the calls of the source. The calls are words filed in the database; no cut-off is given here.

Assays:
[1] = biological target: T1, Toll-like receptor 7 (Homo sapiens) (UniProt Q9NYK1); experiment: Activation of human TLR7 expressed in HEK293XL assessed as fold induction of NF-kappaB activity at 50 ug/ml after 18 hrs by reporter gene assay relative to control
T1 sequence (whole entry): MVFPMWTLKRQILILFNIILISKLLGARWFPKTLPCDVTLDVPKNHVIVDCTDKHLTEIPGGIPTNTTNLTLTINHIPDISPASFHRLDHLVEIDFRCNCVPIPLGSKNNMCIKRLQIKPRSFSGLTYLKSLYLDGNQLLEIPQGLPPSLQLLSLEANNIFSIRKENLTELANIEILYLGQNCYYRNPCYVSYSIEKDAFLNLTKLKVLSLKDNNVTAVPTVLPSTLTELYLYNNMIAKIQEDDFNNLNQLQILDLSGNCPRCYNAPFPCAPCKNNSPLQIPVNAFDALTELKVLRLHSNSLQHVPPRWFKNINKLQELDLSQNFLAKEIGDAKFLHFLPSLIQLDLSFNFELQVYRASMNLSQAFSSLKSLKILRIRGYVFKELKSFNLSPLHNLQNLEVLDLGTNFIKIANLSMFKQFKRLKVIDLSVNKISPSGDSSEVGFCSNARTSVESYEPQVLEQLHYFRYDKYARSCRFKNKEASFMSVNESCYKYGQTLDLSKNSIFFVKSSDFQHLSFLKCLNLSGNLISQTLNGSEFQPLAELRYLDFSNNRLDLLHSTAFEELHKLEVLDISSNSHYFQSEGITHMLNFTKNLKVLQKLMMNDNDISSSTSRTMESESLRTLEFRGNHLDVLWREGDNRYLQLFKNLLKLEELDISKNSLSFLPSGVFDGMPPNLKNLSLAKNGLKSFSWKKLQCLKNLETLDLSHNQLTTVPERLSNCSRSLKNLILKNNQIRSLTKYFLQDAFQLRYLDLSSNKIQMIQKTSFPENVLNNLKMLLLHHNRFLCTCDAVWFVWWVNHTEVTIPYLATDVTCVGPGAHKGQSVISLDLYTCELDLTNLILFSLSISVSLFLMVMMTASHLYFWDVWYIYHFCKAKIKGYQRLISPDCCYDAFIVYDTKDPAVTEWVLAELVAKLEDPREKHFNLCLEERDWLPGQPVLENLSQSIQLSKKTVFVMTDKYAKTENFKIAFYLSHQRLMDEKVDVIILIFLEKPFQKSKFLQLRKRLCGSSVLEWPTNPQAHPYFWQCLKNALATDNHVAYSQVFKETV
Procedure, shortened: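 HEK293 cells stably expressing human TLR7 or TLR8, transiently transfected with SEAP reporter plasmid; medium replaced, SIMRA compounds added, 18 h incubation. Supernatant SEAP measured by QuantiBlue; expressed as fold increase in NF-κB activity over PBS control. Tabulated data at 50 μg/mL, representative of three independent experiments.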

Homo sapiens [2] = organism: Homo sapiens; experiment: Ratio of human TLR7 activity to human TLR8 activity
Procedure, shortened: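 TLR7/TLR8 ratio computed from fold NF-κB (SEAP reporter) activation in HEK293 cells stably expressing human TLR7 versus TLR8, compounds at 50 μg/mL, 18 h exposure; representative of three independent experiments.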

Homo sapiens [3] = organism: Homo sapiens; experiment: Immunostimulatory activity in human pDC assessed as induction of IFNalpha at 100 ug/ml after 24 hrs; format: functional
Procedure, shortened: (§1)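 Human pDCs plated at 1 × 10^6 cells/mL; compounds in PBS added, 37 °C for 24 h; supernatant cytokines/chemokines by human Luminex multiplex kit.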

PBMC [4] = experiment: Immunomodulatory activity in human PBMC assessed as induction of IL12 at 50 ug/ml after 24 hrs; format: functional, cell-based
Procedure, shortened: (§2)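 Human PBMCs plated at 5 × 10^6 cells/mL; compounds dissolved in PBS added at various concentrations, 37 °C for 24 h. Supernatant cytokines/chemokines quantified with human Luminex multiplex kit.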

PBMC [5] = experiment: Immunomodulatory activity in human PBMC assessed as induction of TNFalpha at 50 ug/ml after 24 hrs; format: functional, cell-based; procedure, shortened: as §2
PBMC [6] = experiment: Immunomodulatory activity in human PBMC assessed as induction of IFNalpha at 50 ug/ml after 24 hrs; format: functional, cell-based; procedure, shortened: as §2
PBMC [7] = experiment: Immunomodulatory activity in human PBMC assessed as induction of MIP1alpha at 50 ug/ml after 24 hrs; format: functional, cell-based; procedure, shortened: as §2
PBMC [8] = experiment: Immunomodulatory activity in human PBMC assessed as induction of MIP1beta at 50 ug/ml after 24 hrs; format: functional, cell-based; procedure, shortened: as §2
PBMC [9] = experiment: Immunomodulatory activity in human PBMC assessed as induction of IP10 at 50 ug/ml after 24 hrs; format: functional, cell-based; procedure, shortened: as §2
PBMC [10] = experiment: Immunomodulatory activity in human PBMC assessed as induction of MCP1 at 50 ug/ml after 24 hrs; format: functional, cell-based; procedure, shortened: as §2
PBMC [11] = experiment: Immunomodulatory activity in human PBMC assessed as induction of IL6 at 50 ug/ml after 24 hrs; format: functional, cell-based; procedure, shortened: as §2
PBMC [12] = experiment: Immunomodulatory activity in human PBMC assessed as induction of IL1-beta at 50 ug/ml after 24 hrs; format: functional, cell-based; procedure, shortened: as §2
Homo sapiens [13] = organism: Homo sapiens; experiment: Immunostimulatory activity in human pDC assessed as induction of IP10 at 100 ug/ml after 24 hrs; format: functional; procedure, shortened: as §1
Homo sapiens [14] = organism: Homo sapiens; experiment: Immunostimulatory activity in human pDC assessed as induction of IL6 at 100 ug/ml after 24 hrs; format: functional; procedure, shortened: as §1
Homo sapiens [15] = organism: Homo sapiens; experiment: Immunostimulatory activity in human mDC assessed as induction of IFNalpha at 100 ug/ml after 24 hrs; format: functional
Procedure, shortened: (§3)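 Human mDCs isolated from PBMCs by CD19+ B-cell depletion then BDCA1 positive selection; plated at 1 × 10^6 cells/mL, compounds in PBS, 37 °C for 24 h; supernatant cytokines by human Luminex multiplex. Representative of four independent experiments.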

Homo sapiens [16] = organism: Homo sapiens; experiment: Immunostimulatory activity in human mDC assessed as induction of IP10 at 100 ug/ml after 24 hrs; format: functional; procedure, shortened: as §3
Homo sapiens [17] = organism: Homo sapiens; experiment: Immunostimulatory activity in human mDC assessed as induction of IL12 at 100 ug/ml after 24 hrs; format: functional; procedure, shortened: as §3
Homo sapiens [18] = organism: Homo sapiens; experiment: Immunostimulatory activity in human mDC assessed as induction of IL6 at 100 ug/ml after 24 hrs; format: functional; procedure, shortened: as §3
Homo sapiens [19] = organism: Homo sapiens; experiment: Immunostimulatory activity in human mDC assessed as induction of TNFalpha at 100 ug/ml after 24 hrs; format: functional; procedure, shortened: as §3
Mus musculus = experiment: Immunomodulatory activity in C57BL/6 mouse assessed as induction of IL12 release at 25 mg/kg, sc after 2 hrs by ELISA; format: functional, organism-based; design: dose 25 mg/kg
Procedure, shortened: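 Female C57BL/6 wild-type mice, 5–8 weeks old, n=3; compounds given subcutaneously at 10 or 25 mg/kg. Retro-orbital blood at 2 h; serum cytokines by mouse Luminex multiplex or IL-12 ELISA.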

fold change (FC) [1] | Ratio (Homo sapiens [2]) | Compound | Activity (Homo sapiens [3]) | Activity (PBMC [4]) | Activity (PBMC [5]) | Activity (PBMC [6]) | Activity (PBMC [7]) | Activity (PBMC [8]) | Activity (PBMC [9]) | Activity (PBMC [10]) | Activity (PBMC [11]) | Activity (PBMC [12]) | Activity (Homo sapiens [13]) | Activity (Homo sapiens [14]) | Activity (Homo sapiens [15]) | Activity (Homo sapiens [16]) | Activity (Homo sapiens [17]) | Activity (Homo sapiens [18]) | Activity (Homo sapiens [19]) | Activity (Mus musculus)
17.5 | 10.9 | Nc1ccn([C@@H]2O[C@H](CO[C@H]3[C@@H](O)[C@H](n4cnc5c(N)ncnc54)O[C@@H]3COP(=O)(S)O[C@H]3[C@@H](O)[C@H](n4ccc5c(=O)[nH]c(N)nc54)O[C@@H]3COP(=O)(S)O[C@H]3[C@@H](O)[C@H](n4ccc(=O)[nH]c4=O)O[C@@H]3COP(=O)(S)O[C@H]3[C@@H](O)[C@H](n4cnc5c(N)ncnc54)O[C@@H]3COP(=O)(S)O[C@H]3[C@@H](O)[C@H](n4ccc5c(=O)[nH]c(N)nc54)O[C@@H]3COP(=O)(S)O[C@H]3[C@@H](O)[C@H](n4ccc(=O)[nH]c4=O)O[C@@H]3CO)[C@@H](OP(=O)(S)OC[C@H]3O[C@@H](n4ccc5c(=O)[nH]c(N)nc54)[C@H](O)[C@@H]3OP(=O)(S)OC[C@H]3O[C@@H](n4cnc5c(N)ncnc54)[C@H](O)[C@@H]3OP(=O)(S)OC[C@H]3O[C@@H](n4ccc(=O)[nH]c4=O)[C@H](O)[C@@H]3OP(=O)(S)OC[C@H]3O[C@@H](n4ccc(=O)[nH]c4=O)[C@H](O)[C@@H]3OP(=O)(S)OCC(O)COP(=O)(S)O[C@H]3[C@@H](O)[C@H](n4ccc(=O)[nH]c4=O)O[C@@H]3COP(=O)(S)O[C@H]3[C@@H](O)[C@H](n4ccc(=O)[nH]c4=O)O[C@@H]3COP(=O)(S)O[C@H]3[C@@H](O)[C@H](n4cnc5c(N)ncnc54)O[C@@H]3COP(=O)(S)O[C@H]3[C@@H](O)[C@H](n4ccc5c(=O)[nH]c(N)nc54)O[C@@H]3COP(=O)(S)O[C@H]3[C@@H](O)[C@H](n4ccc(N)nc4=O)O[C@@H]3CO[C@H]3[C@@H](O)[C@H](n4cnc5c(N)ncnc54)O[C@@H]3COP(=O)(S)O[C@H]3[C@@H](O)[C@H](n4ccc5c(=O)[nH]c(N)nc54)O[C@@H]3COP(=O)(S)O[C@H]3[C@@H](O)[C@H](n4ccc(=O)[nH]c4=O)O[C@@H]3COP(=O)(S)O[C@H]3[C@@H](O)[C@H](n4cnc5c(N)ncnc54)O[C@@H]3COP(=O)(S)O[C@H]3[C@@H](O)[C@H](n4ccc5c(=O)[nH]c(N)nc54)O[C@@H]3COP(=O)(S)O[C@H]3[C@@H](O)[C@H](n4ccc(=O)[nH]c4=O)O[C@@H]3CO)[C@H]2O)c(=O)n1 (stereo not given in full) | Active | 434 pg/mL | 68 pg/mL | 131 pg/mL | 5790 pg/mL | 9960 pg/mL | 155 pg/mL | 56000 pg/mL | 2760 pg/mL | 306 pg/mL | Active | Active | Active | Active | Active | Active | Active | Active
16.6 | 7.9 | Nc1ccn([C@@H]2O[C@H](COP(=O)(S)O[C@H]3[C@@H](O)[C@H](n4cnc5c(N)ncnc54)O[C@@H]3CO)[C@@H](OP(=O)(S)OC[C@H]3O[C@@H](n4ccc(=O)[nH]c4=O)[C@H](O)[C@@H]3OP(=O)(S)OC[C@H]3O[C@@H](n4ccc(=O)[nH]c4=O)[C@H](O)[C@@H]3OP(=O)(S)OC[C@H]3O[C@@H](n4ccc5c(=O)[nH]c(N)nc54)[C@H](O)[C@@H]3OP(=O)(S)OC[C@H]3O[C@@H](n4cnc5c(N)ncnc54)[C@H](O)[C@@H]3OP(=O)(S)OC[C@H]3O[C@@H](n4ccc(N)nc4=O)[C@H](O)[C@@H]3OP(=O)(S)OC[C@H]3O[C@@H](n4ccc5c(=O)[nH]c(N)nc54)[C@H](O)[C@@H]3OP(=O)(S)OC[C@H]3O[C@@H](n4cnc5c(N)ncnc54)[C@H](O)[C@@H]3OP(=O)(S)OC[C@H]3O[C@@H](n4ccc(=O)[nH]c4=O)[C@H](O)[C@@H]3OP(=O)(S)OC[C@H]3O[C@@H](n4ccc(=O)[nH]c4=O)[C@H](O)[C@@H]3OP(=O)(S)OCC(O)COP(=O)(S)O[C@H]3[C@@H](O)[C@H](n4ccc(=O)[nH]c4=O)O[C@@H]3COP(=O)(S)O[C@H]3[C@@H](O)[C@H](n4ccc(=O)[nH]c4=O)O[C@@H]3COP(=O)(S)O[C@H]3[C@@H](O)[C@H](n4cnc5c(N)ncnc54)O[C@@H]3COP(=O)(S)O[C@H]3[C@@H](O)[C@H](n4ccc5c(=O)[nH]c(N)nc54)O[C@@H]3COP(=O)(S)O[C@H]3[C@@H](O)[C@H](n4ccc(N)nc4=O)O[C@@H]3COP(=O)(S)O[C@H]3[C@@H](O)[C@H](n4cnc5c(N)ncnc54)O[C@@H]3COP(=O)(S)O[C@H]3[C@@H](O)[C@H](n4ccc5c(=O)[nH]c(N)nc54)O[C@@H]3COP(=O)(S)O[C@H]3[C@@H](O)[C@H](n4ccc(=O)[nH]c4=O)O[C@@H]3COP(=O)(S)O[C@H]3[C@@H](O)[C@H](n4ccc(=O)[nH]c4=O)O[C@@H]3COP(=O)(S)O[C@H]3[C@@H](O)[C@H](n4ccc(N)nc4=O)O[C@@H]3COP(=O)(S)O[C@H]3[C@@H](O)[C@H](n4cnc5c(N)ncnc54)O[C@@H]3CO)[C@H]2O)c(=O)n1 (stereo not given in full) | Active | 360 pg/mL | 174 pg/mL | 106 pg/mL | 3620 pg/mL | 7330 pg/mL | 199 pg/mL | 49100 pg/mL | 2380 pg/mL | 218 pg/mL | Active | Active | Active | Active | Active | Active | Active | Active
